Source: PubChem BioAssay (several laboratories)
In the library only some 3.4% were active in any assay of this set; here they are far more common.
MC4R antagonist – MC4R antagonists of cAMP signaling, primary screen, cell-based, TR-FRET, antagonist arm of biased-ligand search | MC4R-expressing cells, MTII-stimulated cAMP, LANCE TR-FRET | inhibition, % at 6.5 µM | actives 0.48% (n = 360,000) | AID 540295, 2011;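 active means inhibition above its plate's cutoff, the mean of tested wells on that plate plus 3 SD, cut at about 29% in these data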;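 further: 0% = Melanotan II alone and 100% = Melanotan II plus saturating MCL0020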
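system = U2OS cells with stable human MC4R expression | also added = Melanotan II challenge after compound preincubation | dosing = one concentration, 6.5 µM nominal | incubation = compound 30 min, challenge 1 h, detection 1 h | measured by = TR-FRET with Eu-cAMP and labeled anti-cAMP, 671 nm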
ANO1 activ – TMEM16A chloride channel activators or potentiators, primary screen, cell-based, HTS; Anoctamin-1 (Mus musculus), Q8BHY3; HEK293 TMEM16A/YFP-H148Q/I152L, iodide quench fluorescence; active compounds read low; B-score at 10 µM; actives 0.3% (n = 340,000); AID 623877, 2012;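 active means fluorescence-ratio B-score plate-corrected deviation score at least 3 library SD below zero, with starting fluorescence score within 5 deviations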;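 further: channel opened by trigger with iodide after compound preincubation; score built on the fluorescence ratio of max minus min over baseline; more negative score means more quench and so TMEM16A activation or potentiation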
m5-HT2A agonist – mouse Htr2a agonists via beta-arrestin recruitment, primary screen, cell-based, luminescence; activation, % at 7.6 µM; AID 624169, 2012; 5-hydroxytryptamine receptor 2A (Mus musculus), P35363; CHO-K1 mHTR2A beta-arrestin complementation; percent of 30 µM serotonin response; actives 0.66% (n = 360,000);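 active means activation above a run cutoff, the mean activation of all tested compounds plus 3 SD, cut at about 14% in these data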;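 further: 0% = plate median of compound wells and 100% = 30 µM serotonin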
TMEM16A inh – TMEM16A chloride channel inhibitors, primary screen, cell-based, HTS. Anoctamin-1 (Mus musculus), Q8BHY3. HEK293 TMEM16A/YFP iodide influx fluorescence, ionomycin. normalized B-score (activity score, 25-100; higher = stronger inhibition) at 10 µM. actives 1.2% (n = 310,000). AID 588511, 2011;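 active means ratio plate-corrected score three or more library SD toward inhibition, starting fluorescence score within five deviations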;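 further: score derived from kinetic fluorescence span divided by baseline fluorescence per well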
MC4R ag barr – MC4R agonists recruiting beta-arrestin, primary screen, cell-based, luminescence, agonist arm of biased-ligand search | U2OS MC4R beta-arrestin complementation; percent of melanotan II response, DMSO zero | actives 0.98% (n = 360,000) | activation, % at 8.9 µM | AID 540308, 2011;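 active means activation above a per-plate cutoff, the mean activation of sample wells on that plate plus 3 SD, cut at about 8% in these data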
beta cell repl – inducers of MIN6 beta-cell proliferation, primary screen, ATP luminescence, uHTS; MIN6 cells proliferation, ATPlite luminescence, 48 h; cells starved in 0.2% serum; 100% = growth in 10% serum; proliferation, % at 10 µM; actives 0.29% (n = 330,000);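 active means compounds whose signal lies at least 3.5 SD above the mean of all wells on their plate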;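 further: 0% = DMSO-treated cells in low-serum medium and 100% = 10% serum control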
TMEM16A reconf – TMEM16A chloride channel inhibitors, confirmation, cell-based, re-confirmation; inhibition, % at 10 µM; shares compounds with TMEM16A inh; actives 39% (n = 2,300); HEK293 TMEM16A/YFP-H148Q, iodide quench fluorescence; ionomycin added to raise cell calcium;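 active means mean duplicate percent inhibition, scaled so buffer wells are 0 and the reference blocker 100, over three buffer SD above buffer mean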
TMEM16A Ca cntr – calcium mobilization in TMEM16A/YFP HEK293 cells, confirmation, counter-screen for TMEM16A inhibitor project; calcium response (% of ionomycin), % at 10 µM; shares compounds with TMEM16A inh; actives 2% (n = 2,300); Fluo4 calcium mobilization; AID 652231, 2013;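 active means duplicate-averaged calcium signal over 20% of the ionomycin maximum, relative to buffer baseline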;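 further: each well's signal is peak minus trough fluorescence divided by its pre-addition baseline; 0% = buffer wells and 100% = ionomycin wells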
YFP-HEK293 quench – iodide YFP quench changes in parental YFP-HEK293, counter-screen for TMEM16A inhibitor project, cell-based. 2,300 tested, under 10 active. ionomycin. shares compounds with TMEM16A inh. YFP ratio F(max-min)/F0 at 10 µM;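 active means yellow fluorescent protein signal ratio exceeding the buffer control mean by over 5 SD of those controls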;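 further: ratio is mean of duplicate wells from kinetic YFP trace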
ClC-1 inh – ClC-1 chloride channel inhibition, selectivity assay for TMEM16A inhibitor project, cell-based, voltage-dependent ClC-1 | shares compounds with TMEM16A inh | AID 652236, 2013 | ratio percent, % at 10 µM | 2,300 tested, under 10 active | CHO ClC-1-YFP, iodide influx fluorescence quench; iodide control reads 0, buffer control 100;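 active means duplicate-mean ratio percent above the mean of iodide-only control wells, which defines zero, plus 5 of their SD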;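 further: higher percent means stronger block of ClC-1 iodide influx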
The depositor's hits bear a star; i = inactive; · = no result given.

SMILES | MC4R antagonist | ANO1 activ | m5-HT2A agonist | TMEM16A inh | MC4R ag barr | beta cell repl | TMEM16A reconf | TMEM16A Ca cntr | YFP-HEK293 quench | ClC-1 inh
CCc1nc2ccccc2c(C(=O)OCc2nc3ccccc3c(=O)[nH]2)c1C | -28 | i | -4 | · | -2 | -2 | · | · | · | ·
Cc1ccc(S(=O)(=O)NCC(c2ccc3c(c2)OCO3)N2CCN(c3ccccc3)CC2)cc1 (centres undefined) | 5 | i | 9 | i | -1 | -3 | · | · | · | ·
COc1ccccc1CCNC(=O)c1ccc(Br)s1 | 3 | i | -12 | i | -2 | -6 | · | · | · | ·
CCc1ccccc1NC(=O)Cn1nc(C(F)(F)F)c2c1CCC2 | -3 | i | -1 | i | 0 | 1 | · | · | · | ·
CCN1C(=O)N2C[C@H]3CON(C)[C@H]3C[C@H]2c2ccccc21 | · | · | 2 | · | · | · | · | · | · | ·
CC(C)CCN(C(=O)CNC(=O)c1ccco1)C(C(=O)NC1CCCCC1)c1ccco1 (centres undefined) | 0 | · | -1 | 25* | -2 | 1 | 19%* | i | -1.1 | -6
O=C(c1ccco1)N1CCN(C(=O)C2CCN(S(=O)(=O)c3cccc4nsnc34)CC2)CC1 | 2 | i | -1 | 100* | 0 | -1 | i | i | -1.1 | -12
O=CNn1cnc2c(oc3nc(-c4ccccc4)cc(-c4ccco4)c32)c1=O | 0 | i | -1 | 25* | 0 | -3 | 18%* | i | -0.92 | 0
CC1CCN(C(=O)CSC2=NS(=O)(=O)c3cc(F)ccc3N2)CC1 | -3 | i | -1 | i | 0 | -1 | · | · | · | ·
CCCOc1ccc(NC(=O)C2CC(=O)N3CCCN=C3S2)cc1 (centres undefined) | 2 | i | -3 | 25* | -2 | -2 | i | i | -1.1 | -16
NC(c1cccc(F)c1)c1nc(-c2ccc(Cl)cc2)cs1 (centres undefined) | -5 | · | -6 | · | -2 | · | · | · | · | ·
O=C(Nc1cc(C(F)(F)F)ccc1N1CCOCC1)c1ccccc1 | 6 | i | 1 | i | 2 | 1 | · | · | · | ·
Cc1cc(C)c(C(=O)OCc2csc(CC(=O)Nc3ccccc3C)n2)c(C)c1 | 2 | i | -5 | 25* | -3 | -1 | i | i | -1.1 | -13
Cc1ccc(S(=O)(=O)CC2CSc3nc(N)cc(=O)n32)cc1 (centres undefined) | 10 | i | 6 | i | -2 | -1 | · | · | · | ·
Cc1ccc(S(=O)(=O)Nc2ccccc2F)cc1C(=O)N1CCCC1 | 4 | i | -1 | · | -1 | -2 | · | · | · | ·
Cc1ccc(SC[C@H](CC(C)C)N2CCN(CCc3ccccc3)CCC2=O)cc1 | 3 | i | -13 | · | -1 | -7 | · | · | · | ·
N#Cc1nc(-c2ccccc2Cl)oc1N1CCCCC1 | -17 | i | 4 | 25* | -1 | 4 | i | i | -1 | -7
CN(Cc1ccco1)C(=O)c1ccc(S(=O)(=O)N2CCCCCC2)cc1 | -5 | i | 10 | · | 0 | -3 | · | · | · | ·
O=C(CSc1ncnc2c1oc1ccccc12)N1CCCc2ccccc21 | -6 | i | -3 | 100* | -3 | -6 | 28%* | i | -0.8 | -8
N#CCSc1nnc(COc2cccc3ccccc23)n1-c1ccccc1 | 7 | i | -5 | 25* | -2 | -3 | i | i | -1 | -13
COc1cc(CCC(=O)NNC(=O)c2cccc(Cl)c2)cc(OC)c1OC | 9 | i | -1 | i | 0 | 1 | · | · | · | ·
N#C/C(=C\c1ccc(Sc2nc3ccccc3[nH]2)o1)c1ccccc1 | 1 | i | -1 | 100* | -1 | -4 | 22%* | i | -0.93 | -20
CCOC(=O)c1c(NS(=O)(=O)c2ccc(Br)cc2)sc2c1CCC2 | 0 | i | 1 | 100* | 0 | -2 | 70%* | i | -0.9 | -6
CC(OC(=O)c1ccc(O)cc1)C(=O)Nc1cc(C(F)(F)F)ccc1Cl (centres undefined) | 18 | i | -6 | 25* | 5 | -5 | 58%* | i | -0.94 | -18
COc1ccc(CN2C(=O)c3ccccc3C(/C=N\OCc3ccc(C)cc3)C2=O)cc1 (centres undefined) | 5 | i | 1 | i | -2 | 0 | 26%* | i | -1.3 | -6
SMILES | MC4R antagonist | ANO1 activ | m5-HT2A agonist | TMEM16A inh | MC4R ag barr | beta cell repl | TMEM16A reconf | TMEM16A Ca cntr | YFP-HEK293 quench | ClC-1 inh
CSCCC(NS(=O)(=O)Cc1ccccc1)C(=O)NNc1ccccc1 (centres undefined) | · | · | 0 | · | · | · | · | · | · | ·
Cn1c(CN2CCCCC2)nc2cc(NC(=O)c3ccc(Cl)cc3)ccc21 | 12 | i | 1 | 100* | -1 | -1 | 23%* | i | -1.2 | -3
CCOC(=O)CSC1=NN2CCS(=O)(=O)N=C2S1 | -8 | i | 6 | i | 1 | -2 | · | · | · | ·
COc1ccc(N2C(=O)C3CCCN3C2c2cccc(OC)c2OC)cc1 (centres undefined) | 3 | i | 2 | 25* | -1 | -1 | i | i | -0.9 | -6
c1ccc(N2CCN(c3nc4ccccc4n4nnnc34)CC2)cc1 | 1 | i | -3 | i | 1 | -2 | i | i | -0.7 | 0
Cc1ccc(-c2nn3c(C)nnc3s2)cc1N | 4 | i | 0 | 100* | -1 | -3 | i | i | -1.2 | -10
